Assay [1] has as its system HL-60. The experiment in a line: Activity at sialidase in human HL60 cell lysate assessed as 4-methylumbelliferyl released at 125 uM for 2 hrs followed by washout by fluorescence assay. The assay is classed as cell-based. Summed up:
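To test uptake, HL60 cells were incubated 2 h with the 4MU sialoside, then washed thoroughly to remove free 4MU and substrate. The cells were resuspended in cell lysis buffer, and the fluorescence of the lysate was read against empty wells without cells or compound.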

Assay [2] has as its system HL-60. Kind of assay: Activity at sialidase in human HL60 cells assessed as increase in 4-methylumbelliferyl release at 125 uM after 2 hrs by fluorescence assay in presence of DANA. The assay is classed as cell-based. Summed up:
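Same whole-cell set-up: HL60 cells in acetate buffer pH 4.5 with 0.125 mM 4MU glycoside, 2 h, 37 °C, together with 0.1 mM of the non-specific sialidase inhibitor DANA. The mixture was adjusted to pH 10.7 with glycine buffer before fluorescence reading (ex 365/em 450 nm). At least biological triplicate; standard deviations shown.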

Assay [3] relates to HL-60. The experiment in a line: Activity at sialidase in human HL60 cells assessed as increase in 4-methylumbelliferyl release at 125 uM after 2 hrs by fluorescence assay. The assay is classed as cell-based. Summed up:
(§1)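 Whole HL60 cells suspended in acetate buffer (pH 4.5) were incubated with 0.125 mM 4-methylumbelliferyl sialoside for 2 h at 37 °C. The reaction was stopped by raising the pH to 10.7 with glycine buffer, and released 4MU was read at once (ex 365 nm, em 450 nm). Values are means with standard deviations from at least biological triplicate.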

In assay [4] the test system is Clostridium perfringens. The experiment in a line: Activity at Clostridium perfringens sialidase assessed as 4-methylumbelliferyl released at 125 uM for 1 hr by fluorescence assay. Summed up: (§2)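 Purified recombinant C. perfringens sialidase (0.05 mU) in acetate buffer pH 4.5 incubated 1 h at 37°C with 0.125 mM 4MU glycoside; parallel reactions with 0.1 mM DANA. Reaction brought to pH 10.7 with glycine buffer; fluorescence read at ex 365/em 450 nm. Relative values compare fluorescence with that of the natural Neu5Ac substrate. At least biological triplicate; standard deviations.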

Assay [5] relates to Clostridium perfringens. The experiment in a line: Activity at Clostridium perfringens sialidase assessed as 4-methylumbelliferyl released at 125 uM for 1 hr by fluorescence assay relative to 4-Methylcoumarin-7-yl 5-acetamido-3,5-dideoxy-alpha-D-glycero-D-galacto-2-nonulopyranosidonic acid. Summed up: as §2
Assay [6] has as its system HL-60. Kind of assay: Activity at sialidase in human HL60 cells assessed as decrease in 4-methylumbelliferyl release at 125 uM after 2 hrs by fluorescence assay relative to 4-Methylcoumarin-7-yl 5-acetamido-3,5-dideoxy-alpha-D-glycero-D-galacto-2-nonulopyranosidonic acid. The assay is classed as cell-based. More on the design: scale not given: the % may be the effect or the level left. Summed up: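 Intact HL60 cells in pH 4.5 acetate buffer were exposed to 0.125 mM glycoside for 2 h at 37 °C. Glycine buffer (pH 10.7) was then added, and fluorescence was measured (ex 365, em 450 nm). The increase over background was expressed relative to the natural N-acetyl 4MU sialoside run the same way. At least biological triplicate, with standard deviations.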

In assay [7] the test system is HL-60. The experiment in a line: Activity at sialidase in human HL60 cells assessed as decrease in 4-methylumbelliferyl release at 125 uM after 2 hrs by fluorescence assay. The assay is classed as cell-based. Summed up:
as §1

Assay [8] deals with HL-60. Kind of assay: Activity at sialidase in human HL60 cells assessed as increase in 4-methylumbelliferyl release at 125 uM after 2 hrs by fluorescence assay relative to 4-Methylcoumarin-7-yl 5-acetamido-3,5-dideoxy-alpha-D-glycero-D-galacto-2-nonulopyranosidonic acid. The assay is classed as cell-based. Summed up: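 Whole HL60 cells suspended in acetate buffer pH 4.5, treated 2 h at 37°C with 0.125 mM 4MU glycoside; parallel wells with 0.1 mM DANA. Stopped with glycine buffer pH 10.7, fluorescence read immediately (ex 365/em 450 nm). Fluorescence increase over background compared with the natural Neu5Ac substrate. At least biological triplicate; standard deviations.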

Active and inactive are the calls of the source. The rule behind the calls is not given here.

Turning to `CC(=O)N[C@H]1[C@H]([C@H](O)[C@H](O)CO)O[C@@](Oc2ccc3c(C)cc(=O)oc3c2)(C(=O)O)C[C@@H]1O`, the result in assay [1] and in assay [2] was inactive. Also, the result in assay [3] and in assay [4] was Active.

Consider `Cc1cc(=O)oc2cc(O[C@]3(C(=O)O)C[C@H](O)[C@@H](NC(=O)C(C)C)[C@H]([C@H](O)[C@H](O)CO)O3)ccc12`, for which the outcome in assay [5] was Active. The result in assay [2] was inactive. For the same compound, the Activity in assay [6] worked out at 60%.

Turning to `Cc1cc(=O)oc2cc(O[C@]3(C(=O)O)C[C@H](O)[C@@H](NC(=O)CCC(F)(F)F)[C@H]([C@H](O)[C@H](O)CO)O3)ccc12`, the result in assay [2] and in assay [4] was inactive. In addition, the outcome in assay [7] was Active.

With `Cc1cc(=O)oc2cc(O[C@]3(C(=O)O)C[C@H](O)[C@@H](NC(=O)CF)[C@H]([C@H](O)[C@H](O)CO)O3)ccc12`, the Activity amounted to 6% in assay [5] and 50% in assay [8]. In assay [2], the result was inactive.

As for `Cc1cc(=O)oc2cc(O[C@]3(C(=O)O)C[C@H](O)[C@@H](NC(=O)CC(F)(F)F)[C@H]([C@H](O)[C@H](O)CO)O3)ccc12`, the outcome in assay [5] and in assay [7] was Active. Also, the result in assay [2] was inactive.

For `CC(F)(F)F.Cc1cc(=O)oc2cc(O[C@]3(C(=O)O)C[C@H](O)[C@@H](NC(=O)CO)[C@H]([C@H](O)[C@H](O)CO)O3)ccc12`, the Activity in assay [5] was found to be 6%; in assay [8], 20%. Further, the outcome in assay [2] was inactive.

The values above are taken from ChEMBL document CHEMBL2385006, “Fluorogenic sialic acid glycosides for quantification of sialidase activity upon unnatural substrates” (Bioorg Med Chem Lett, 2013).
